Data taken from ChEMBL document CHEMBL1156168, “Eastern extension of azoles as non-nucleoside inhibitors of HIV-1 reverse transcriptase; cyano group alternatives” (Bioorg Med Chem Lett, 2010).

Columns and labels:
MT2 [1] = assay: (§1) Cytotoxicity against human MT2 cells by MTT assay; type: cell-based; settings: mt2
[2] = test system: Human immunodeficiency virus 1; assay: Antiviral activity against HIV1 3B infected in human MT2 cells assessed as inhibition of virus replication by MTT assay; type: functional, organism-based; settings: Human immunodeficiency virus 1, 3B
In short: (§2)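 HIV-1 (IIIB or RT-variant strain) infection of human MT-2 T-cells. Protection of the infected cells was read out by the MTT colorimetric method.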

MT2 [3] = assay: Cytotoxicity against human MT2 cells infected with HIV1 harboring reverse transcriptase Y181C mutation by MTT assay; type: cell-based
MT2 [4] = assay: Cytotoxicity against human MT2 cells infected with HIV1 harboring reverse transcriptase K103N/Y181C mutation by MTT assay; type: cell-based
[5] = test system: Human immunodeficiency virus 1; assay: Antiviral activity against HIV1 reverse transcriptase Y181C mutant infected in human MT2 cells assessed as inhibition of viral replication by MTT assay; type: functional, organism-based; settings: Human immunodeficiency virus 1, MT2; in short: as §2
[6] = test system: Human immunodeficiency virus 1; assay: Antiviral activity against HIV1 reverse transcriptase K103N/Y181C double mutant infected in human MT2 cells assessed as inhibition of viral replication by MTT assay; type: functional, organism-based; settings: Human immunodeficiency virus 1, MT2; in short: as §2
[7] = as §1; type: cell-based; settings: MT2 cells

Compound	CC50 (MT2 [1])	EC50 [2]	CC50 (MT2 [3])	CC50 (MT2 [4])	EC50 [5]	EC50 [6]	CC50 [7]
Fc1cccc(F)c1Cc1cnc(Nc2ccc(COc3ccncc3)c(Cl)c2)o1	3.8 µM	0.03 µM					
[O-][n+]1ccc(OCc2ccc(Nc3ncc(Cc4c(F)cccc4F)o3)cc2Cl)cc1	1.7 µM	0.011 µM	2.7 µM	2.1 µM			
N#Cc1ccc(Nc2ncc(Cc3c(F)cccc3F)o2)cc1Cl		0.006 µM					
Clc1cccc(Cl)c1Cc1nnc(Nc2ccc(COCc3ccccn3)cc2)o1	> 100 µM	5 µM					
Clc1cccc(Cl)c1Cc1nnc(Nc2ccc(COCc3ccco3)cc2)o1	12 µM	2.8 µM					
OCc1ccc(Nc2ncc(Cc3c(F)cccc3F)o2)cc1Cl	90 µM	0.26 µM					
Clc1cccc(Cl)c1Cc1nnc(Nc2ccc(COCc3ccccc3)cc2)o1	84 µM						
Fc1cccc(F)c1Cc1cnc(Nc2ccc(Oc3ccncc3)c(Cl)c2)o1	21 µM	0.12 µM	17 µM	17 µM	2.3 µM	7.2 µM	
Clc1cccc(Cl)c1Cc1nnc(Nc2ccc(COCc3cccnc3)cc2)o1	81 µM	4.6 µM					
Clc1cccc(Cl)c1Cc1nnc(Nc2ccc(COCc3ccncc3)cc2)o1	81 µM	1.6 µM					
CSCc1ccc(Nc2ncc(Cc3c(F)cccc3F)o2)cc1	> 100 µM	1.2 µM					
OCCc1ccc(Nc2ncc(Cc3c(F)cccc3F)o2)cc1	35 µM	2.7 µM					
Fc1cccc(F)c1Cc1cnc(Nc2ccc(CCOc3ccncc3)cc2)o1	11 µM	1.1 µM					
O=c1ccn(CCOc2ccc(Nc3ncc(Cc4c(F)cccc4F)o3)cc2)c(=O)[nH]1	73 µM	25 µM					
COCc1ccc(Nc2nnc(Cc3c(Cl)cccc3Cl)o2)cc1	100 µM	4.3 µM					
O=c1ncccn1SCCc1ccc(Nc2ncc(Cc3c(F)cccc3F)o2)cc1	> 100 µM	13 µM					
Fc1cccc(F)c1Cc1cnc(Nc2ccc(COc3ccncc3)cc2)o1	> 100 µM	0.4 µM					

Compound	CC50 (MT2 [1])	EC50 [2]	CC50 (MT2 [3])	CC50 (MT2 [4])	EC50 [5]	EC50 [6]	CC50 [7]
Fc1cccc(F)c1Cc1cnc(Nc2ccc(Oc3ccncc3)cc2)o1	21 µM	0.19 µM	17 µM	17 µM	5 µM	12 µM	
Fc1cccc(F)c1Cc1cnc(Nc2ccc(Oc3cccnc3)cc2)o1	22 µM	0.31 µM					
OCc1ccc(Nc2ncc(Cc3c(F)cccc3F)o2)cc1	> 100 µM	3.8 µM					
COCc1ccc(Nc2ncc(Cc3c(Cl)cccc3Cl)o2)cc1	8.1 µM	1.2 µM					
Clc1cccc(Cl)c1Cc1nnc(Nc2ccc(COCc3ccoc3)cc2)o1	21 µM						
Clc1cccc(Cl)c1Cc1nnc(Nc2ccc(COCc3ccsc3)cc2)o1	> 100 µM						
COCc1ccc(Nc2ncc(Cc3c(F)cccc3F)o2)cc1	32 µM	2.1 µM					
Fc1cccc(F)c1Cc1cnc(Nc2ccc(COCc3ccco3)cc2)o1	31 µM	1.6 µM					
Fc1cccc(F)c1Cc1cnc(Nc2ccc(Oc3cccnc3)c(Cl)c2)o1					3.2 µM	4.5 µM	
Fc1cccc(F)c1Cc1cnc(Nc2ccc(Oc3cccnc3)c(Br)c2)o1	7.5 µM	0.034 µM					
Fc1cccc(F)c1Cc1cnc(Nc2ccc(-c3ccncc3)c(Cl)c2)o1	9.3 µM	0.14 µM	11 µM	9.1 µM	3.8 µM	5.6 µM	
Fc1cccc(F)c1Cc1cnc(Nc2ccc(-c3cccnc3)c(Cl)c2)o1	8.9 µM	0.073 µM	15 µM	12.5 µM	6 µM		
O=C1Nc2ccc(Cl)cc2[C@@](C#CC2CC2)(C(F)(F)F)O1 [EFAVIRENZ]	> 0.1 µM		> 0.1 µM	> 0.1 µM			
Cc1cc(C#N)cc(C)c1Oc1nc(Nc2ccc(C#N)cc2)nc(N)c1Br [ETRAVIRINE]	> 0.1 µM		> 0.1 µM	> 0.1 µM	0.011 µM		
Cc1ccnc2c1NC(=O)c1cccnc1N2C1CC1 [NEVIRAPINE]							> 100 µM
Cc1cn([C@H]2C=C[C@@H](CO)O2)c(=O)[nH]c1=O [STAVUDINE]		1.4 µM			0.7 µM	0.5 µM	
